Assay results gathered from unrelated publications.
Lines come from different studies, so protocols differ.
Target: Tyrosine-protein kinase Fyn (FYN, Homo sapiens, UniProt P06241)

Compound	assay	setting	remaining binding [%]
CCOCCn1cc(C(=O)Nc2ccc(-n3nc(-c4cccnc4)cc3C(F)(F)F)cn2)ccc1=O	cell-free assay, competition with immobilised ligand	1 µM	53
CN(c1nccc(-c2cnn3ncccc23)n1)C1CC1	binding	1 µM	85
NS(=O)(=O)c1cc(NC(=O)C2(c3ccccc3Cl)CC2)ccc1Oc1cccc(Cl)c1	cell-free assay, competition with immobilised ligand	1 µM	100
O=C(NCCCN1CCOCC1)c1ccc(Nc2nccc(-c3cc4ccccc4s3)n2)cc1	binding, competition with immobilised ligand	1 µM	94
CC1CCCN1c1nccc(-c2cnn3ncccc23)n1 (centres unmarked)	binding	1 µM	69
CN(C)CC#Cc1ccc(OCCCc2sc(N3CCc4cccc(C(=O)Nc5nc6ccccc6s5)c4C3)nc2C(=O)O)c(F)c1	cell-free assay, competition with immobilised ligand	1 µM	96
O=C(NCC1CCOCC1)c1n[nH]cc1NC(=O)c1c(F)cccc1F	binding, competition with immobilised ligand	1 µM	100
O=C(c1ccc(Nc2nccc(-c3cc4ccccc4s3)n2)cc1)N1CCC(N2CCCC2)CC1	binding, competition with immobilised ligand	1 µM	85
O=C(O)[C@@H]1[C@@H](Cn2nnc3ccccc3c2=O)CC[C@H]1C(=O)c1ccc(OCCC2CCOCC2)cc1	cell-free assay, competition with immobilised ligand	1 µM	76
CN(C)c1nccc(-c2cnn3ncccc23)n1	binding	1 µM	100
FC(F)(F)Oc1cccc(-c2cnc3ccc(-c4ccncc4)nn23)c1	cell-free assay, competition with immobilised ligand	5 µM	51
C[C@@H]1CCN(c2nccc(-c3cnn4ncccc34)n2)C1	binding	1 µM	88
C[C@H](c1ccc(F)cc1)N(Cc1cccc(C(=O)O)c1)C(=O)c1cnc2ccccc2c1	cell-free assay, competition with immobilised ligand	1 µM	63
O=C(c1ccc(Nc2ncc(Cl)c(-c3cc4ccccc4s3)n2)cc1)N1CCC(N2CCCC2)CC1	binding, competition with immobilised ligand	1 µM	96
COc1cnc(Nc2cccc(S(N)(=O)=O)c2)nc1N1CCN(c2ccccc2)C(=O)C1	binding, competition with immobilised ligand	1 µM	100
c1cncc(-c2cccc(Nc3nccc(NC4CCCCC4)n3)c2)c1	binding, competition with immobilised ligand	10 µM	45
CN(CCCC(F)(F)F)c1nccc(-c2cnn3ncccc23)n1	binding	1 µM	82
CCN1CCN(Cc2ccc(C(=O)Nc3ccc(C)c(Oc4ccc5c(c4)CC(=O)N5)c3)cc2C(F)(F)F)CC1	binding, competition with immobilised ligand	1 µM	90
CC(C)CC(=O)N1CCc2nc(-c3ccc(Br)cc3)nc(N(C)Cc3ccccc3)c2C1	cell-free assay, competition with immobilised ligand	0.1 µM	100
COc1ccnn2ncc(-c3ccnc(N(C)C)n3)c12	binding	1 µM	100
